These results are taken from ChEMBL document CHEMBL1147842, “Novel 1,4-benzodiazepine derivatives with antiproliferative properties on tumor cell lines” (Bioorg Med Chem Lett, 2007).

Activity calls are given as the source filed them. No cut-off for these calls is given here.

Format in all cases: functional, cell-based
A short description of assay [1]: (§1) Antiproliferative activity against v-Src transformed mouse NIH 3T3 fibroblast after 72 hrs. The following applies: NIH3T3, 72 h. An outline of the steps: (§2)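 NIH 3T3/v-Src fibroblasts seeded at 10⁵/well, left overnight at 37°C in 5% CO₂. Compound exposure 0–150 μM for 72 h. Cells then washed in PBS, trypsinised and counted in a particle counter. Means of at least two independent experiments run in duplicate. IC₅₀ taken from a sigmoidal dose-response fit.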

Another assay deals with A2058. As to the kind of experiment: Cytotoxicity against human A2058 cells after 72 hrs by WST-1 colorimetric test. The following applies: for IC50: A2058, 72 h. An outline of the steps: (§3)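 WST-1 colorimetric readout, based on cleavage by mitochondrial dehydrogenases. A2058 (4000 cells/well) or HeLa (3000 cells/well) left overnight at 37°C in 5% CO₂, then exposed to compounds at 0–150 μM for 72 h. WST-1 added for 2 h, absorbance at 450 nm read against a background control. Means of at least two independent experiments in triplicate.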
(In general: Formazan colour is commonly taken as a measure of viable cells.)

For another assay, the system named is HeLa. In words: Cytotoxicity against human HeLa cells after 72 hrs by WST-1 colorimetric test. In short, it runs like this: as §3
Assay [2] concerns NIH3T3. The assay is described as §1. In short, it runs like this:
as §2

In assay [3] the test system is NIH3T3. In words: Antiproliferative activity against v-Src transformed mouse NIH 3T3 fibroblast at 150 uM after 72 hrs. In short, it runs like this: as §2

By IC50 is commonly meant the concentration needed to halve the response being measured.

As to `CN1C(=O)CN=C(c2ccc(Cl)cc2)c2cc(Cl)ccc21` [RO-54864], the IC50 in assay [1] is 31.9 µM; in the assay with A2058, at least 100 µM; with HeLa, at least 100 µM.
For `NCCCC[C@@H]1N=C(c2ccccc2)c2ccccc2N(Cc2ccc(OP(=O)(O)O)cc2)C1=O`, the half-inhibitory concentration (IC50) in assay [1] was at least 80 µM; with A2058, 33.8 µM; in the assay on HeLa it was at least 80 µM.
On to `C[C@@H]1N=C(c2ccccc2)c2ccccc2N(Cc2ccc(CP(=O)(O)O)cc2)C1=O`, for which the result with NIH3T3 [2], in the assay on A2058 and with HeLa was inactive.
For `C[C@@H]1N=C(c2ccccc2)c2ccccc2N(Cc2ccc(OP(=O)(O)O)cc2)C1=O`, the values for the IC50 (in assay [1]; with A2058; in the assay on HeLa) were 36.6 µM, 28.9 µM and 21.3 µM, respectively.
As for `C[C@@H]1N=C(c2ccccc2)c2ccccc2NC1=O`, the result in the assay on NIH3T3 [3], in the assay with A2058 and in the assay with HeLa was inactive.
For the compound `NCCCC[C@@H]1N=C(c2ccccc2)c2ccccc2N(Cc2ccc(CP(=O)(O)O)cc2)C1=O`, the result in the assay with NIH3T3 [2], in the assay on A2058 and in the assay on HeLa was inactive.
As for `C[C@@H]1N=C(c2ccccc2)c2ccccc2N(Cc2ccc(OP(=O)(O)OCc3ccccc3)cc2)C1=O`, the values for the IC50 (in assay [1]; in the assay with A2058; with HeLa) were 49.5 µM, 61.5 µM and 40.5 µM, respectively.
On to `C[C@@H]1N=C(c2ccccc2)c2ccccc2N(Cc2ccc(O)cc2)C1=O`, for which the IC50 in assay [1] amounted to 38.6 µM; with A2058 it was 27.2 µM; with HeLa, 29.3 µM.
